# Measured values taken from the RNAGym collection of RNA variant scans (doi:10.1126/science.aae0568).
# Fewer inactive variants are shown than the library holds.
# B1: tRNA (parent)
# chain: GUUCCGUUGGCGUAAUGGUAACGCGUCUCCCUCCUAAGGAGAAGACUGCGGGUUCGAGUCCCGUACGGAACG
# Variants of: B1
# Assay: yeast fitness relative to wild type (ratio to wild type); higher = fitter; tRNA-Arg(CCU), competitive growth, 37 C, YPD
# Outline: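 Changes in genotype frequencies gave Darwinian fitness relative to wild type. Frequencies were read by 100-nucleotide paired-end sequencing of gene amplicons before and after pooled Saccharomyces cerevisiae strains, carrying tRNA-Arg(CCU) gene variants at the native locus, were competed in YPD at 37°C for 24 hours in six replicates. A genotype was kept only with ≥ 100 starting reads, and estimates < 0.5 were set to 0.5.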
row,Variant,yeast fitness
1,GUUCCGUUUGCGUAAUGGUCACGCGUCUUCCUCCUAAGGAGAAGACUGCCGGUUCGAGGCCUGUACGAAACG,≤ 0.5
2,GUUCCGUUCGCGUAAUGGUAACGCGUCCCCUUCCUAAGGAGAAGACUGCGGGUUCGAGUCCCGUACGGAACG,≤ 0.5
3,GUUCCGUUCGCGUAAUGGUAACGCGGCUCCCACCUAAGGAGAAGACUGCGGGUUCGUGUCCCGUACGGAACG,0.633
4,GUUCCGUUGACGUUAUGGUAACGCGUCUCUCUCCUACGGAGAAGACUGCGGGAUCGAGUCCCGUACGGAACG,≤ 0.5
5,GUUCCGUUGACGUGAUGGUAACGCGUCUCCCUUCUAAGGAGAAGACUGCGGGUUCGAGUCCCGUACGGAACG,≤ 0.5
6,GUUCCGUUGACGUCAUGGUAACGCGUGUCCCUCCUAAGGAGAAGAGUGCGGGUUCGAGUCCCGUGCGGAACG,≤ 0.5
7,GUUCCGUUGACGUGAUGGUAACGCGUCUCCCUCCUAAGGAGAAGACUGCGGGUUCGAGUCCCGUACGGACCG,0.535
8,GUUCCGUUUGCGUAAUGGUAACGCGUCUCCCUCCUAAGGAGAAGACUGCGGGUUCGAGUCCCGUACGGAACG,0.955
9,GUUCCGUUUGCGUAAUGGUAACGCGUCUGCCUCCUAAGGAGAAGACUGCGGGUUCGAGUCCCGUUCGGAACG,≤ 0.5
10,GUUCCGUUCGCGUAAUGGCAACGCGUCUCCAUCCUAAGGAGAAGACUGCGGGUUUGAGUCCCGUACGGCACG,0.547
11,GUUCCGUUCGCGUAAUGGCAACCCGUCUCCCUCCUAAGGAGAAGACUGCGGGUUCGAGACCCGUACGCAACG,0.548
12,GUUCCGUUUGCGUAAUGGUAACGCGUCUCCCUCCUAAGGAGAAGACUGCGGGUUCGAGUCCCAUUCGGAACG,≤ 0.5
13,GUUCCGUUCGCGUAAUGGCAACGUGUAUCCCUCCUAAGGAGAAGACUGCGGGUUCGAGUCCCGUACGGAACG,≤ 0.5
14,GUUCCGUUGACGUCAUGGUAACGCGUCUCCCACCUAAGGAGAAGACUGCGGGUUCGAGUCCCGUACGGAACG,≤ 0.5
15,GUUCCGUUCGCGUAAUGGUAACGCGUCUCCCACCUAAGGAGAAGACUGCGGGUUCGAGUCCCGUACGGAACG,0.648
16,GUUCCGUUUGCGUAAUGGUAACGCGUCUCCCUCCUAAGGAGAAGACUGCGGGUUCGAGUCCCGUACGGCACG,0.909
17,GUUCCGUUCGCGUAAUGGUAACGCGUCUCCCACCUAAGGAGAAGACUGCGGGUUCGACUCCCGUACGGAACG,0.583
18,GUUCCGUUGACGUCAUGGUAACGCGUCUCCCUCCUAAGGAGAAGACUGCGGGUUCGAGUCCCGUACGGAACG,0.539
19,GUUCCGUUGACGUGAUGGUAACGCGUCUCCCUCCUAAGGAGAAGACUGCGGGUUCGAGUCCCGUACGGAACG,0.671
20,GUUCCGUUUGCGUAAUGGUAACGCGUCUCCCUCCUAAGGAGAAGACUGCGGGUUCGAGUCCCGUUCGGAACG,0.639
21,GUUCCGUUCGCGUAAUGGUAACGCGUCCCCCUCCUAAGGAGAACACUGCGAGUUCGAGUCCCGUACGGAACG,≤ 0.5
22,GUUCCGUUUGCGUAAGGGUAACGCGUCUCCCUCCUAAGGAGAAGACUGCGGGUUCGAGUCCCGUACGGAACG,0.612
23,GUUCCGUUCGCGUAAUGGCAACGCGUCUCCCUCCUAAGGAGAAGACUACGGGUUCGAGUCCCGUAUGGAACG,0.657
24,GUUCCGUUCGCGUAAUGGUAACGCGUCUCCCCCCUGAGGAGAAGACUGCGGGUUCGAGUCCCGUACGGAACG,≤ 0.5
25,GUUCCGUUUGCGUAAUGGUAACGCGUCUCCCUUCUAAGGAGAUGACUGCGGGUUCGAGGCCCGUACGGAACG,0.676

row,Variant,yeast fitness
1,GUUCCGUUCGCGUAAUGGUAACGCGCCUCCCUCGUAGGGAGAAGACUGCGGGUUCGAGUGCCGUCCGGAACG,≤ 0.5
2,GUUCCGUUCGCGUAAUGGUAACGCGUCUCCCGCCUAAGGAGAAGACUGCGGGUUCGAGUCCCGUACGGACCG,≤ 0.5
3,GUUCCGUUCGCGUAAUGGUAACGCGUCUCCCACCUAAGGAGAAGACUGCGGGUUCCAGUCCCGUACGGAACG,≤ 0.5
4,GUUCCGUUUGCGCAAUGGUAACGCGUCUCCCUCCUAAGGAGAAGACUGCGGGUUCGCGUCCCGUAAGGAACG,≤ 0.5
5,GUUCCGUUUGCGUAAUGGUAACGCGUCUCCCUCCUAAGCAGAAGACUGCGGGUUCGAGUCCCGUACGGACCG,≤ 0.5
6,GUUCCGUUUGCGUAAUGGUAACGCGUCUCCCUCCUAAGGAGAAGACUGCGGGUUCGAGUCCCAUACGGAACG,0.71
7,GUUCCGUUCGCGUAAUGGCAACGCGUCUCCCUCCUAAGGAGAAGACUACGGGUUCGAGUCCCGUACGGAACG,0.901
8,GUUCCGUUUGCGUAAUGGUAACGGGUCUCCCUCCUAAGGAGAAGACUGCGGGUUUGAGUCCCGUAUGGAACG,≤ 0.5
9,GUUCCGUUUGCGUCAUGGUAACGUGUCUCCCUCCCAAGGAGAAGAGUGCGGAUUCGAGUCACGUACGGAACG,≤ 0.5
10,GUUCCGUUUGCGUGAUGAUAACGCGUCUCCCUCCUAAGGAGAAGAAUGGGGGUUCGAGUCCCGUACGGAACG,≤ 0.5
11,GUUCCGUUCGCGUAAUGGUAACGCGACUCCCUCCUAAGGAGAAGACCAUGGGUUCAAGUCCCGUACCGGACG,≤ 0.5
12,GUUCCGUUCGCGUAAUGGUAACGCGUCCCCCUCCUACGGAGAAGAGUGCGGGUUCGAGUCCCGUACGGAACG,0.768
13,GUUCCGUUUGAGUGAUGGUAACGUGUCUCCCUCCUAAGGACAAGACUGCGGGUUGGAGUCCCGUACGGAACG,≤ 0.5
14,GUUCCGUUCGCGUAAUGGUAACGCGCCUCCCUCGUAGGGAGAAGACUGCGGGUUCGAGUCCCGUACGGAACG,0.591
15,GUUCCGUUUGCGUAAUGGUAACGCGUCUCCCUCCUAAGGAGAAGACUGCGGGUUCGAGUCCCGUACGCAACG,0.77
16,GUUCCGUUGACGUCAUGGUAACGCGUCUCCCUCUUAAGGAGGAGACUGCGGGUUCGAGUCCCGUUCGAAACG,≤ 0.5
17,GUUCCGUUCGCGUAAUGGUAACGCGUCACCCUCCUAAGGAGAAGAUUGCGGGUUCGAGUCCCGUACGGAUCG,0.615
18,GUUCCGUUUGCGUAAUGGUAACGGGUCUCCCUCCUAAGGAGAAGCCUGCGGGUUCGAGUCCCGUACGGAACG,≤ 0.5
19,GUUCCGUUGACGUUAUGGUGACGCGGCUCCGUCGUAAGGAGUCGACUGCCGGUUCGAGUCCCAUACGGAACG,≤ 0.5
20,GUUCCGUUCGCGUAAUGGUAACGCGUCUCCCUCCGAAGGAAAAGACUGCGGGUUCAAGUCCCGUACGGACCG,≤ 0.5
21,GUUCCGUUCGCGUAAUGGCAACGCGUCUUCCUCCUUAGGAGAAGACUGCGGGUUCGAGUCCCGUACAGAACG,≤ 0.5
22,GUUCCGUUCGCGUAAUGGUAACGCGUCUCCCUCCAAAGGAGAAGCCGGCGGGUUCGAGUCCGGUCCGGAACG,≤ 0.5
23,GUUCCGUUGACGUGAUGGUAACGCGUUUCCCUCCUAAGGCGAAGACACCGGGUUCGAGUCCCGUACGGAACG,≤ 0.5
24,GUUCCGUUCGCGUAAUGGUAACGCGUCUCCCUCCUAAGGAGAAGACUGCGGGUCCGAGUCCCGUACGGAACG,0.704
25,GUUCCGUUCGCGUAAUGGUAACGCGUCUCCCUCCUAAGGAGAAGACUGCGGGUACGAGUCCCGUACGGAACG,0.658

row,Variant,yeast fitness
1,GUUCCGUUCGCGUAAUGGUAACGCGUCUCCCCCCUAAGGAGAAGACUGCGGGCUCGAGUCCCGUACGGAACG,≤ 0.5
2,GUUCCGUUCGCGUAAUGGCAACGCGUCUCCGUCCUAAGGAGAAGACUGCGGGUUCGAGUCCCGUACGGAACG,0.605
3,GUUCCGUUCGCGUAAUGGUAACGCGUCUCCCACCUAAGGAGAAGACUGCGGGUUUGUGUCCAGUACGGAACG,≤ 0.5
4,GUUCCGUUUGCGUAAUGGUAACGUGUCUCCCUCCAAAGGGGAAGACUGCGGGUUCGAGUACCGUACCGAACG,≤ 0.5
5,GUUCCGUUGACGUGAUGGUAACGCGUCUGCCUCCUAAGGAGAAGACUGCGGGUUCGAGUCCCGUACGGAACG,≤ 0.5
6,GUUCCGUUCGCGUAAUGGUAACGCGUCUCCCUCCUAAGGAGAAGACUGCGGGUGCGAGUCCCGUACGGACCG,0.545
7,GUUCCGUUCGCGUAAUGGUAACGCGUCUCCCCCCUGAGGAGAAGACUGCGGGUUCGAGUCCCGUACGGAUCG,≤ 0.5
8,GUUCCGUUCGCGUAAUGGUAACGCGACUCCCUCCUAAGGAGAAGACUCCGGGUUCGAGUCCCGUACGGAACG,≤ 0.5
9,GUUCCGUUGACGUCAUGGUAAUGCGUCUCCCUCCUAAGGAGAAGACUGCGGGUUCGAGUCCCGUACGGAACG,≤ 0.5
10,GUUCCGUUCGCGUAAUGGUAACGCGUCGCCCUCCUAAGGAGAAGACUGCGGGUUGGAGUCCCGUACGGUACG,≤ 0.5
11,GUUCCGUUCGCGUAAUGGUAACGCGUCGUCCUCCUAAGGAGAAGACUGUGGGUAUGAGUCCCGUACGGACCG,≤ 0.5
12,GUUCCGUUUGCGUAAUGGUAACGCGUCUCCCUCUUAAGGAAAAGACUGCGGGUUCGAGUCCCGUACGGAACG,≤ 0.5
13,GUUCCGUUCGCGUAAUGGCAACGCGUCUCCAUCCUAAGGAGAAGACUGCGGGUUCGACUCCCGUACGGAUCG,≤ 0.5
14,GUUCCGUUGACGUGAUGGUAACGCGUCUCCCUCCUAAGGAGAAGAAUGCGGGUUCGGGUCCCGUACGGAACG,≤ 0.5
15,GUUCCGUUCGCGUAAUGGUAACGCGUCUCCCUCCUAAGGAGAAGACCGCGGGUUCGAGUCCCGUACGGAACG,0.632
16,GUUCCGUUCGCGUAAUGGUAACGCGUCUCCCUCCUAAGGAGAAGACGGCGGGUUCGAGUCCCGUACGGAACG,0.595
17,GUUCCGUUCGCGUAAUGGUAACGCGUCAACCUCCGAAGGAGAAGACUGCGGGUUCGAGUCCCGUACGGAACG,≤ 0.5
18,GUUCCGUUCGCGUAAUGGUAACGCGUCCCCCUCCUAAGGAGUAGACCGCGGGUUCGAGUCCCGUACGGAACG,0.54
19,GUUCCGUUUGCGUAAUGGUAAGGCGUCUCCCUCCUAAGGAGAAGACUGCGGGUUCGAGUCCCGUACGGAUCG,0.623
20,GUUCCGUUCGCGUAAUGGUAACGCGACUCCCUCCUAAGGAGAAGACUGCGGGUUCGAGUCCCGUACGGAACG,0.613
21,GUUCCGUUCGCGUAAUGGCAACGUGUAUCCCUCCUAAGGAGAAGACUGCGGGUUCGAGUCCCGUACGAAACG,≤ 0.5
22,GUUCCGUUCGCGUAAUGGUAACGCGUCACCCUCCUAAGGAGAAGCCUCCGGGUUCGAGUCCGGUACGGAACG,0.545
23,GUUCCGUUCGCGUAAUGGUAACGCGUCCCCCUCCUAAGGAGAAGACUGCGGGUUCGAGUCCCGUACGGAACG,0.675
24,GUUCCGUUUGCGUAAUGGUAACGCGUCUCCCUCCUAAGGAGAGGACUGCGGGUUCGAGUCCCGUACGGAACG,0.817
25,GUUCCGUUUGCGUAAUGGUACCGCGUCUCCCUCCUAAGGAGUACACUGCGGGCUCGAGUCCCGUACGGAACG,≤ 0.5
